From PubChem BioAssay
Sampled rows, rich in hits. Any-hit rate of the full collection: about 2.1%.
APJ agonist: agonists of human apelin receptor APJ, primary screen, CHO-K1 cells, PathHunter beta-arrestin, luminescence; 0% DMSO wells, 100% apelin; activation, % at 20 µM; 0.11% of 330,000 active;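 active = activation more than six SD over the plate average, tested at 20 µM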;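 note: 0% = DMSO alone and 100% = apelin-13 at 10 nM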
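Test system – PathHunter CHO-K1 APJ (AGTRL-1) beta-arrestin reporter cells · Input – 1000 cells/well · Compound – single test compound dose, 20 µM final, 1% DMSO · Times – compound stimulation 90 min at 25 °C, detection 60 min · Technique – beta-gal luminescence · Read-out basis – APJ–arrestin association signal · Control set – negative DMSO alone, positive Apelin-13 at 10 nM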
CCR6 antagonist: CCR6 receptor antagonists, primary screen, cell-based, CHO-K1, luminescence, beta-arrestin, uHTS; CHO-K1 CCR6 PathHunter beta-arrestin, CCL20-stimulated; inhibition, % at 20 µM; AID 493098, 2011; 0.49% of 340,000 active; C-C chemokine receptor type 6 (Homo sapiens), P51684;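 active = compounds whose inhibition of the agonist-driven luminescence signal at 20 µM reaches about 50%, limit read from the data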;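 note: cells stimulated with CCL20 at 14 nM final; plate controls were DMSO with CCL20 for no effect and DMSO without agonist for full effect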
HTR2A ag: mouse Htr2a agonists via beta-arrestin recruitment, primary screen, cell-based, luminescence; CHO-K1 mHTR2A beta-arrestin complementation; percent of 30 µM serotonin response; activation, % at 7.6 µM; 0.66% of 360,000 active;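 active = activation above a run cutoff, the mean activation of all tested compounds plus 3 SD, cut at about 14% in these data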;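 note: 0% = plate median of compound wells and 100% = 30 µM serotonin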
Target sequence (P35363 whole entry, looked up): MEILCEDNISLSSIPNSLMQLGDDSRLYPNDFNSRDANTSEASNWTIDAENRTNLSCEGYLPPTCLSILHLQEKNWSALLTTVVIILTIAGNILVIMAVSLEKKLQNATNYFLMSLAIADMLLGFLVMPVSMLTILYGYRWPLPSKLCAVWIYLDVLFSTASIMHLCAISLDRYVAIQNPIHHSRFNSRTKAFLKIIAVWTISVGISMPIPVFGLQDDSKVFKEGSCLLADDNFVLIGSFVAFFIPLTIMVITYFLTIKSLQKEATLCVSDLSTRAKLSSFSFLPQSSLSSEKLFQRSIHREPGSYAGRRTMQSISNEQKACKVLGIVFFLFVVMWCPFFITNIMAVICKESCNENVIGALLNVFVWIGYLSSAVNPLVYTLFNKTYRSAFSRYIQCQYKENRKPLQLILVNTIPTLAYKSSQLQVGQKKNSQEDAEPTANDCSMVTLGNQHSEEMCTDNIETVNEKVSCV
APJ antagonist: antagonists of human apelin receptor APJ, primary screen, CHO-K1 cells, beta-arrestin complementation, luminescence; inhibition, % at 20 µM; 0.32% of 330,000 active;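 active = inhibition above about 40% at 20 µM, limit read from the data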;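 note: cells challenged with 10 nM apelin-13 agonist together with compound; plate controls were apelin-13 plus DMSO wells for no effect and DMSO wells lacking apelin-13 for full effect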
EBI2 antag: EBI2 receptor antagonists, beta-arrestin recruitment, primary screen, cell-based, luminescence, 7a,25-OHC stimulation, uHTS. inhibition, % at 5 µM. 0.81% of 360,000 active. AID 651636, 2012. 7a,25-OHC stimulated. G-protein coupled receptor 183 (Homo sapiens), P32249; in the data active = inhibition above about 38%;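 note: enzyme fragment complementation signal reports receptor beta-arrestin coupling in cells; 0% = agonist plus DMSO wells and 100% = wells without agonist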
CXCR6 inh: CXCR6 receptor inhibitors, primary screen, cell-based, beta-arrestin, luminescence, CHO-K1 PathHunter, 1536-well | inhibition, % at 20 µM | 0.36% of 360,000 active; in the data active = inhibition above about 34%, passing the limit was not always enough;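 note: antagonist mode with CXCL16 agonist at 10 nM final; 0% = 10 nM CXCL16 with DMSO and 100% = unstimulated wells without agonist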
APJ antag conf: APJ antagonists blocking beta-arrestin recruitment, confirmation, cell-based, luminescence, single concentration, uHTS hits; antagonist mode; shares compounds with APJ antagonist; 66% of 950 active; inhibition, % at 20 µM; in the data active = inhibition above about 50%
An asterisk follows results filed as active; · = no result given.

SMILES | APJ agonist | CCR6 antagonist | HTR2A ag | APJ antagonist | EBI2 antag | CXCR6 inh | APJ antag conf
COc1ccc2cc(C)c3nnc(SCc4cccnc4)n3c2c1 | -5 | 29 | -5 | 40* | -3 | 3 | 44
CC(OC(=O)CCN=C1NS(=O)(=O)c2ccccc21)C(=O)Nc1ccccc1F (stereo not given) | -3 | 0 | -2 | 6 | -4 | -6 | ·
CN(C)CCCNC(=O)c1ccc(-c2nc(-c3ccc(Cl)cc3)cs2)cc1 | 0 | 82* | -7 | 52* | 22 | 14 | 94*
COc1cc(-c2cc(C(=O)NCc3ccc(S(N)(=O)=O)cc3)c3ccccc3n2)cc(OC)c1OC | 0 | 17 | -3 | 19 | -6 | 4 | ·
O=C(c1ccccc1)N1CCN(c2ccc([N+](=O)[O-])c(N3CCOCC3)c2)CC1 | -4 | 6 | -4 | 9 | -3 | 4 | ·
CCN(CC)CC(=O)c1ccc(-c2ccccc2)cc1 | -19 | 72* | -4 | 94* | 18 | 30 | 114*
COc1cc(/C=C2/N=C(C3CCCCC3)OC2=O)cc(OC)c1OC | -1 | -10 | -1 | 42* | -16 | 0 | 23
COc1ccc(NC(=O)c2cc(-c3ccc(C)cc3O)n[nH]2)c(OC)c1 | -5 | 2 | 4 | 3 | 16 | -2 | ·
Cc1cc(C)c2ccc(N)nc2c1O | -9 | 62* | 4 | 51* | -31 | 49* | 59*
Cc1ccsc1/C=N/NC(=O)CSCc1ccc(Cl)cc1 | -3 | 7 | 5 | 7 | 6 | -33 | ·
COc1ccc(N=Nc2ccc(O)c3ncccc23)cc1 | -9 | 38 | -5 | 46* | 12 | 23 | 84*
COc1cc(/C=C2\CCC/C(=C\c3ccc(O)c(OC)c3)C2=O)ccc1O | -8 | 49 | -5 | 40* | 3 | 31 | 80*
CCN(c1ccccc1)S(=O)(=O)c1ccc(Cl)c(NC(=O)CN2C(=O)NC3(CCCC3)C2=O)c1 | -5 | 43 | -6 | 41* | 16 | 34 | 66*
Cc1ccc(NCC(=O)c2ccc([N+](=O)[O-])cc2)cc1 | 9 | -4 | -2 | -13 | 15 | -3 | ·
CCN(CC)CCNC(=O)c1ccccc1N | -3 | -17 | 8 | 14 | -4 | -29 | ·
Cc1ccc(C)c(NCC(=O)c2ccc(Cl)cc2)c1 | -14 | 60* | 2 | 73* | 28 | 22 | 88*
Clc1ccc(-c2nn3c(-c4ccccc4)nnc3s2)cc1 | -2 | 10 | -2 | 43* | 8 | -2 | 16
CCc1cccc(C)c1NC(=O)CCCC(=O)O | -2 | -5 | -1 | 7 | -6 | -4 | ·
COc1ccc(N2CC(C(=O)Nc3ccccc3C(=O)NC3CC3)CC2=O)cc1 (stereo not given) | 1 | 2 | 2 | 41* | -11 | -14 | 7
Cc1ccc(NC(=S)NNC(=O)c2ccc(N3CCOCC3)c([N+](=O)[O-])c2)cc1Cl | -7 | 31 | -1 | 42* | 3 | 35 | 63*
COc1ccccc1NS(=O)(=O)c1cc([N+](=O)[O-])ccc1N/N=C/c1c[nH]c2ccccc12 | -9 | 50* | -1 | 56* | 54* | 39 | 91*
CCc1ccc(C(=O)NNc2ccc(Cl)cc2)cc1 | -11 | 19 | -2 | 51* | 36 | 7 | 60*
CNC(=S)N/N=C/c1ccccc1Cl | -1 | 13 | -1 | 4 | -3 | 7 | ·
O=C(COC(=O)c1cc([N+](=O)[O-])ccc1N1CCOCC1)Nc1ccccc1OC(F)F | 9 | 15 | 2 | -59 | 2 | -1 | ·
COc1ccccc1NC(=O)c1ccc(S(=O)(=O)N(C)C)cc1 | -2 | 13 | 2 | -49 | 1 | 5 | ·
SMILES | APJ agonist | CCR6 antagonist | HTR2A ag | APJ antagonist | EBI2 antag | CXCR6 inh | APJ antag conf
N#Cc1c(/N=C/c2cccs2)sc2c1CCC2 | -8 | 25 | -4 | 7 | 6 | 6 | ·
Nn1c(SCC(=O)NCc2ccccc2)nncc1=O | 0 | -8 | 1 | -22 | -7 | 1 | ·
COc1ccc(S(=O)(=O)NC(C)C(=O)Nc2ccc3c(c2)OCCO3)cc1OC (stereo not given) | -4 | 5 | 1 | 47* | -9 | -12 | 25
Cc1ccc(C(=O)CNc2ccccc2)cc1 | -15 | 83* | -1 | 44* | 7 | 47* | 110*
Cc1cc(NC(=O)c2c(F)cccc2F)n(-c2nc3ccccc3[nH]2)n1 | -9 | 27 | 2 | 44* | 15 | 5 | 5
O=C(Nc1ccccc1N1CCN(C(=O)c2ccccc2)CC1)c1ccccc1Cl | -3 | 7 | 2 | 80* | -4 | -10 | -9
Cc1nc(C#N)c(N/N=C/c2cccc(Cl)c2)o1 | 0 | 8 | -9 | -47 | -2 | -2 | ·
CCOC(=O)C1CCN(C(=O)COc2ccc(C(=O)c3ccccc3)cc2)CC1 | -4 | 4 | 1 | 3 | -14 | 3 | ·
CCN(C(=O)COC(=O)c1cccnc1SC)C1CCS(=O)(=O)C1 (stereo not given) | -3 | -3 | 0 | 45* | -16 | -9 | 33
O=C(NCc1ccc2[nH]c3c(c2c1)CCCC3)c1ccc(S(=O)(=O)N2CCCC2)cc1 | 0 | 14 | -5 | -3 | -7 | -9 | ·
O=C1ON=C(c2ccccc2)/C1=C/c1ccc(O)c(O)c1 | -8 | 45 | 7 | 42* | -3 | 28 | 68*
CCN(CC(=O)NCc1ccc(F)cc1)S(=O)(=O)c1ccc(C)cc1 | -2 | -1 | -1 | -8 | -5 | 0 | ·
CC(C)(C)c1ccc(C(=O)N2CCN(C(=O)c3ccco3)CC2)cc1 | -5 | -4 | 2 | 15 | -9 | -8 | ·
COc1ccc(/C(C)=N/NC(=O)c2sccc2-n2cccc2)cc1 | -4 | 4 | -5 | 7 | 9 | 14 | ·
CCOC(=O)/C(=C\c1ccc(Cl)cc1)c1nc2sc(C)c(C)c2c(=O)[nH]1 | -2 | 35 | -3 | 9 | 6 | 29 | ·
COCC(=O)N1CCC(Oc2cccc(C(=O)NCc3ccccn3)c2)CC1 | -3 | 0 | 3 | 43* | -6 | -4 | -5
COc1ccc(S(=O)(=O)N(CC(=O)NCc2ccccn2)Cc2ccccc2)cc1 | 0 | 10 | 4 | -30 | 8 | -11 | ·
